Assay results published in ChEMBL document CHEMBL1649117, “GRL-02031, a novel nonpeptidic protease inhibitor (PI) containing a stereochemically defined fused cyclopentanyltetrahydrofuran potent against multi-PI-resistant human immunodeficiency virus type 1 in vitro” (Antimicrob Agents Chemother, 2009).

Legend:
[1] = test system: Human immunodeficiency virus 1; test: Antiviral activity against HIV1 NL4-3 harboring L23I/K43I/M46I/I50L/G51A/A71V amino acid substitution in protease encoding region infected in human MT4 cells assessed as inhibition of p24 Gag protein production selected at 1 uM of atazanavir by ELISA; format: functional, organism-based; details: Human immunodeficiency virus 1, NL4-3, MT4
In short: (§1)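 HIV-1NL4-3 (500 TCID50s) was passaged in MT-4 cells, starting at 0.01–0.03 µM PI and raising the drug generally two- to threefold as virus propagated. Cell-free passage used day-7 supernatants. Variants were then tested in MT-4 cells (10^5/ml) with 100 TCID50s, with or without drug, at 37°C. Day-7 p24 Gag was read by chemiluminescent immunoassay; EC50 vs drug-free control; triplicate.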

[2] = test system: Human immunodeficiency virus 1; test: Antiviral activity against HIV1 MOKW infected in human PHA-PBC assessed as inhibition of p24 Gag protein production by ELISA; format: functional, organism-based; details: Human immunodeficiency virus 1, MOKW
In short: (§2)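 Phytohemagglutinin-stimulated PBMs (10^6/ml) infected with 50 TCID50s of each primary isolate, cultured with or without drug in 10-fold serial dilutions. On day 7, supernatant p24 Gag was measured by automated chemiluminescent enzyme immunoassay. […] Triplicate.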

[3] = test system: Human immunodeficiency virus 1; test: Antiviral activity against HIV1 MM harboring L10I/K43T/M46L/I54V/L63P/A71V/V82A/L90M/Q92K in protease encoding region infected in human PHA-PBC assessed as inhibition of p24 Gag protein production by ELISA; format: functional, organism-based; details: Human immunodeficiency virus 1, MM; in short: as §2
[4] = test system: Human immunodeficiency virus 1; test: Antiviral activity against HIV1 JSL harboring L10I/L24I/L33F/E35D/M36I/N37S/M46L/I54V/R57K/I62V/L63P/A71V/G73S/82A in protease encoding region infected in human PHA-PBC assessed as inhibition of p24 Gag protein production by ELISA; format: functional, organism-based; details: Human immunodeficiency virus 1, JSL; in short: as §2
[5] = test system: Human immunodeficiency virus 1; test: Antiviral activity against HIV1 NL4-3 harboring L10I/G48V/I54V/L90M amino acid substitution in protease encoding region infected in human MT4 cells assessed as inhibition of p24 Gag protein production selected at 5 uM of saquinavir by ELISA; format: functional, organism-based; details: Human immunodeficiency virus 1, NL4-3, MT4; in short: as §1
[6] = test system: Human immunodeficiency virus 1; test: Antiviral activity against HIV1 G harboring L10I/V11I/T12E/I15V/L19I/R41K/M46L/L63P/A71T/V82A/L90M in protease encoding region infected in human PHA-PBC assessed as inhibition of p24 Gag protein production by ELISA; format: functional, organism-based; details: Human immunodeficiency virus 1, G; in short: as §2
[7] = test system: Human immunodeficiency virus 1; test: Antiviral activity against HIV1 NL4-3 harboring L10F/L24I/M46I/L63P/A71V/G73S/V82T amino acid substitution in protease encoding region infected in human MT4 cells assessed as inhibition of p24 Gag protein production selected at 5 uM of indinavir by ELISA; format: functional, organism-based; details: Human immunodeficiency virus 1, NL4-3, MT4; in short: as §1
[8] = test system: Human immunodeficiency virus 1; test: Antiviral activity against HIV1 NL4-3 harboring L10F/D30N/K45I/A71V/T74S amino acid substitution in protease encoding region infected in human MT4 cells assessed as inhibition of p24 Gag protein production selected at 5 uM of nelfinavir by ELISA; format: functional, organism-based; details: Human immunodeficiency virus 1, NL4-3, MT4; in short: as §1
[9] = test system: Human immunodeficiency virus 1; test: Antiviral activity against HIV1 TM harboring L10I/K14R/R41K/M46L/I54V/L63P/A71V/V82A/L90M/I93L in protease encoding region infected in human PHA-PBC assessed as inhibition of p24 Gag protein production by ELISA; format: functional, organism-based; details: Human immunodeficiency virus 1, TM; in short: as §2
[10] = test system: Human immunodeficiency virus 1; test: Antiviral activity against HIV1 NL4-3 harboring M46I/V82F/I84V amino acid substitution in protease encoding region infected in human MT4 cells assessed as inhibition of p24 Gag protein production selected at 5 uM of ritonavir by ELISA; format: functional, organism-based; details: Human immunodeficiency virus 1, NL4-3, MT4; in short: as §1
[11] = test system: Human immunodeficiency virus 1; test: Antiviral activity against HIV1 C harboring L10I/I15V/K20R/L24I/M36I/M46L/I54V/I62V/L63P/K70Q/V82A/L89M in protease encoding region infected in human PHA-PBC assessed as inhibition of p24 Gag protein production by ELISA; format: functional, organism-based; details: Human immunodeficiency virus 1, C; in short: as §2
[12] = test system: Human immunodeficiency virus 1; test: Antiviral activity against HIV1 B harboring L10I/I15V/E35D/N37E/K45R/I54V/L63P/A71V/V82T/L90M/I93L/C95F in protease encoding region infected in human PHA-PBC assessed as inhibition of p24 Gag protein production by ELISA; format: functional, organism-based; details: Human immunodeficiency virus 1, B; in short: as §2
[13] = test system: Human immunodeficiency virus 1; test: Ratio of EC50 for HIV1 NL4-3 harboring L10F/D30N/K45I/A71V/T74S amino acid substitution in protease encoding region to EC50 for HIV1 NL4-3; format: functional
[14] = test system: Human immunodeficiency virus 1; test: Ratio of EC50 for HIV1 NL4-3 harboring L10F/V32I/M46I/I54M//A71V/I84V amino acid substitution in protease encoding region to EC50 for HIV1 NL4-3; format: functional
In short: (§3)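 MT-4 cells (10^5/ml) infected with 100 TCID50s of PI-selected HIV-1NL4-3 variants or the parental strain, with or without serial drug concentrations, at 37°C. Day 7 supernatant p24 Gag measured by chemiluminescent enzyme immunoassay. […] Triplicate. Ratio is variant EC50 over wild-type EC50.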

[15] = test system: Human immunodeficiency virus 1; test: Ratio of EC50 for HIV1 NL4-3 harboring L10F/L33F/M46I/I47V/Q58E/V82I/I84V/I85V amino acid substitution in protease encoding region to EC50 for HIV1 NL4-3; format: functional; in short: as §3
[16] = test system: Human immunodeficiency virus 1; test: Antiviral activity against HIV1 NL4-3 infected in human MT4 cells assessed as inhibition of p24 gag protein production by ELISA; format: functional, organism-based; details: Human immunodeficiency virus 1, NL4-3, MT4
In short: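 MT-4 cells (10^5/ml) were infected with 100 TCID50s of HIV-1 and cultured at 37°C with or without various drug concentrations. On day 7, supernatant p24 Gag was measured by automated chemiluminescent enzyme immunoassay. […] Assays were run in triplicate.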

[17] = test system: Human immunodeficiency virus 1; test: Ratio of EC50 for HIV1 NL4-3 harboring L10F/L24I/M46I/L63P/A71V/G73S/V82T amino acid substitution in protease encoding region to EC50 for HIV1 NL4-3; format: functional; in short: as §3
[18] = test system: Human immunodeficiency virus 1; test: Ratio of EC50 for HIV1 NL4-3 harboring M46I/V82F/I84V amino acid substitution in protease encoding region to EC50 for HIV1 NL4-3; format: functional; in short: as §3
[19] = test system: Human immunodeficiency virus 1; test: Antiviral activity against HIV1 NL4-3 harboring L10F/V32I/M46I/I54M//A71V/I84V amino acid substitution in protease encoding region infected in human MT4 cells assessed as inhibition of p24 Gag protein production selected at 5 uM of amprenavir by ELISA; format: functional, organism-based; details: Human immunodeficiency virus 1, NL4-3, MT4
In short: (§4)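 Cell-free passage used day-7 supernatants. Variants were then tested in MT-4 cells (10^5/ml) with 100 TCID50s, with or without drug, at 37°C. Day-7 p24 Gag was read by chemiluminescent immunoassay; EC50 vs drug-free control; triplicate.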

[20] = test system: Human immunodeficiency virus 1; test: Ratio of EC50 for HIV1 NL4-3 harboring L10F/M46I/I54V/V82A amino acid substitution in protease encoding region to EC50 for HIV1 NL4-3; format: functional; in short: as §3
[21] = test system: Human immunodeficiency virus 1; test: Ratio of EC50 for HIV1 NL4-3 harboring L10I/G48V/I54V/L90M amino acid substitution in protease encoding region to EC50 for HIV1 NL4-3; format: functional; in short: as §3
[22] = test system: Human immunodeficiency virus 1; test: Antiviral activity against HIV1 NL4-3 harboring L10F/L33F/M46I/I47V/Q58E/V82I/I84V/I85V amino acid substitution in protease encoding region infected in human MT4 cells assessed as inhibition of p24 Gag protein production selected at 5 uM of GRL-02031 by ELISA; format: functional, organism-based; details: Human immunodeficiency virus 1, NL4-3, MT4; in short: as §4
[23] = test system: Human immunodeficiency virus 1; test: Ratio of EC50 for HIV1 NL4-3 harboring L23I/K43I/M46I/I50L/G51A/A71V amino acid substitution in protease encoding region to EC50 for HIV1 NL4-3; format: functional; in short: as §3
[24] = test system: Human immunodeficiency virus 1; test: Antiviral activity against HIV1 NL4-3 harboring L10F/M46I/I54V/V82A amino acid substitution in protease encoding region infected in human MT4 cells assessed as inhibition of p24 Gag protein production selected at 1 uM of Lopinavir by ELISA; format: functional, organism-based; details: Human immunodeficiency virus 1, NL4-3, MT4; in short: as §4

Cc1cccc(C)c1OCC(=O)N[C@@H](Cc1ccccc1)[C@@H](O)C[C@H](Cc1ccccc1)NC(=O)[C@H](C(C)C)N1CCCNC1=O [LOPINAVIR]
EC50 [1]: 25 nM | EC50 [2]: 29 nM | EC50 [3]: 620 nM | EC50 [4]: 740 nM | EC50 [5]: 700 nM | EC50 [6]: 130 nM | EC50 [7]: > 1000 nM | EC50 [8]: 290 nM | EC50 [9]: 230 nM | EC50 [10]: 110 nM | EC50 [11]: 460 nM | EC50 [12]: 250 nM

COC(=O)N[C@H](C(=O)N[C@@H](Cc1ccccc1)[C@@H](O)CN(Cc1ccc(-c2ccccn2)cc1)NC(=O)[C@@H](NC(=O)OC)C(C)(C)C)C(C)(C)C [ATAZANAVIR]
EC50 [1]: 310 nM | Ratio EC50 [13]: 6 | Ratio EC50 [14]: 1 | Ratio EC50 [15]: 8 | EC50 [5]: 320 nM | EC50 [16]: 4.3 nM | EC50 [7]: 63 nM | EC50 [8]: 24 nM | Ratio EC50 [17]: 15 | EC50 [10]: 21 nM | Ratio EC50 [18]: 5 | EC50 [19]: 3.2 nM | Ratio EC50 [20]: 10 | Ratio EC50 [21]: 74 | EC50 [22]: 36 nM | Ratio EC50 [23]: 72 | EC50 [24]: 41 nM
